Reference: ChEMBL document CHEMBL3621107, “Ring fusion strategy for synthesis and lead optimization of sulfur-substituted anthra[1,2-c][1,2,5]thiadiazole-6,11-dione derivatives as promising scaffold of antitumor agents” (Eur J Med Chem, 2015)
pIC50: −log10 of the molar value.

How the values were obtained:
786-0 = assay: Cytotoxicity against human 786-0 cells assessed as cell growth at 10 uM after 48 hrs by SRB assay relative to control; assay type: functional; settings: 786-0, 48 h, read-out: Activity
Outline: (§1)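 First-stage NCI-60 screen by the NCI Developmental Therapeutics Program. Each compound was tested once at a single concentration of 10 μM against the 60-cell-line panel. Growth percentage was reported for each cell line.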

IGROV-1 = assay: Cytotoxicity against human IGROV1 cells assessed as cell growth at 10 uM after 48 hrs by SRB assay relative to control; assay type: functional; settings: IGROV-1, 48 h, read-out: Activity; outline: as §1
SK-MEL-2 = assay: Cytotoxicity against human SK-MEL-2 cells assessed as cell growth at 10 uM after 48 hrs by SRB assay relative to control; assay type: functional; settings: SK-MEL-2, 48 h, read-out: Activity
Outline: (§2)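 First-stage NCI DTP one-dose screen against the 60 human tumour cell line panel. Compounds were tested at a single 10 μM level, and results are given as growth percentage.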

NCI/ADR-RES = assay: Cytotoxicity against human NCI/ADR-RES cells assessed as cell growth at 10 uM after 48 hrs by SRB assay relative to control; assay type: functional; settings: read-out: Activity; outline: as §2
CAKI-1 = assay: Cytotoxicity against human Caki1 cells assessed as cell growth at 10 uM after 48 hrs by SRB assay relative to control; assay type: functional; settings: CAKI-1, 48 h, read-out: Activity; outline: as §1
MOLT-4 = assay: Cytotoxicity against human MOLT4 cells assessed as cell growth at 10 uM after 48 hrs by SRB assay relative to control; assay type: functional; settings: MOLT-4, 48 h, read-out: Activity; outline: as §2
HCC 2998 = assay: Cytotoxicity against human HCC2998 cells assessed as cell growth at 10 uM after 48 hrs by SRB assay relative to control; assay type: functional; settings: HCC 2998, 48 h, read-out: Activity; outline: as §1
PC-3 = assay: Cytotoxicity against human PC3 cells assessed as cell growth at 10 uM after 48 hrs by SRB assay relative to control; assay type: functional; settings: PC-3, 48 h, read-out: Activity; outline: as §2
ACHN = assay: Cytotoxicity against human ACHN cells assessed as cell growth at 10 uM after 48 hrs by SRB assay relative to control; assay type: functional; settings: read-out: Activity; outline: as §1
NCI-H522 = assay: Cytotoxicity against human NCI-H522 cells assessed as cell growth at 10 uM after 48 hrs by SRB assay relative to control; assay type: functional; settings: NCI-H522, 48 h, read-out: Activity; outline: as §2
DU-145 = assay: Cytotoxicity against human DU145 cells after 72 hrs by MTT assay; assay type: functional, cell-based; settings: DU-145, 72 h
Outline: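 DU-145 cells grown in RPMI-1640 with 5% heat-inactivated fetal calf serum at 37 °C, 5% CO2. About 2×10^3 cells per well were seeded and incubated for 24 h. Compounds were dissolved in DMSO freshly and diluted into medium (vehicle 0.1% DMSO), then cells were exposed for 72 h. MTT was added for 3 h at 37 °C and absorbance read at 570 nm.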

HCT-15 = assay: Cytotoxicity against human HCT15 cells assessed as cell growth at 10 uM after 48 hrs by SRB assay relative to control; assay type: functional; settings: HCT-15, 48 h, read-out: Activity; outline: as §1
M14 = assay: Cytotoxicity against human M14 cells assessed as cell growth at 10 uM after 48 hrs by SRB assay relative to control; assay type: functional; settings: M14, 48 h, read-out: Activity; outline: as §1
HOP-92 = assay: Cytotoxicity against human HOP92 cells assessed as cell growth at 10 uM after 48 hrs by SRB assay relative to control; assay type: functional; settings: HOP-92, 48 h, read-out: Activity; outline: as §1
K562 = assay: Cytotoxicity against human K562 cells assessed as cell growth at 10 uM after 48 hrs by SRB assay relative to control; assay type: functional; settings: K562, 48 h, read-out: Activity; outline: as §1
SF-268 = assay: Cytotoxicity against human SF268 cells assessed as cell growth at 10 uM after 48 hrs by SRB assay relative to control; assay type: functional; settings: SF-268, 48 h, read-out: Activity; outline: as §2
UO-31 = assay: Cytotoxicity against human UO31 cells assessed as cell growth at 10 uM after 48 hrs by SRB assay relative to control; assay type: functional; settings: UO-31, 48 h, read-out: Activity
Outline: (§3)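 NCI-60 one-dose screen run by NCI DTP: each cell line exposed to a single 10 µM dose, and percentage growth recorded against untreated growth.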

SK-MEL-5 = assay: Cytotoxicity against human SK-MEL-5 cells assessed as cell growth at 10 uM after 48 hrs by SRB assay relative to control; assay type: functional; settings: SK-MEL-5, 48 h, read-out: Activity; outline: as §2
LOX IMVI = assay: Cytotoxicity against human LOXIMVI cells assessed as cell growth at 10 uM after 48 hrs by SRB assay relative to control; assay type: functional; settings: read-out: Activity; outline: as §1
SNB-75 = assay: Cytotoxicity against human SNB75 cells assessed as cell growth at 10 uM after 48 hrs by SRB assay relative to control; assay type: functional; settings: SNB-75, 48 h, read-out: Activity; outline: as §3
[1] = Cytotoxicity against human EKVX cells assessed as cell growth at 10 uM after 48 hrs by SRB assay relative to control; assay type: functional; settings: read-out: Activity; outline: as §1
MDA-MB-468 = assay: Cytotoxicity against human MDA-MB-468 cells assessed as cell growth at 10 uM after 48 hrs by SRB assay relative to control; assay type: functional; settings: MDA-MB-468, 48 h, read-out: Activity; outline: as §2
NCI-H23 = assay: Cytotoxicity against human NCI-H23 cells assessed as cell growth at 10 uM after 48 hrs by SRB assay relative to control; assay type: functional; settings: NCI-H23, 48 h, read-out: Activity; outline: as §2
SN12C = assay: Cytotoxicity against human SN12C cells assessed as cell growth at 10 uM after 48 hrs by SRB assay relative to control; assay type: functional; settings: read-out: Activity; outline: as §2
HT-29 = assay: Cytotoxicity against human HT-29 cells assessed as cell growth at 10 uM after 48 hrs by SRB assay relative to control; assay type: functional; settings: HT-29, 48 h, read-out: Activity; outline: as §1
SK-MEL-28 = assay: Cytotoxicity against human SK-MEL-28 cells assessed as cell growth at 10 uM after 48 hrs by SRB assay relative to control; assay type: functional; settings: SK-MEL-28, 48 h, read-out: Activity; outline: as §2
MDA-MB-435 = assay: Cytotoxicity against human MDA-MB-435 cells assessed as cell growth at 10 uM after 48 hrs by SRB assay relative to control; assay type: functional; settings: MDA-MB-435, 48 h, read-out: Activity; outline: as §2
KM12 = assay: Cytotoxicity against human KM12 cells assessed as cell growth at 10 uM after 48 hrs by SRB assay relative to control; assay type: functional; settings: KM12, 48 h, read-out: Activity; outline: as §1
UACC-62 = assay: Cytotoxicity against human UACC62 cells assessed as cell growth at 10 uM after 48 hrs by SRB assay relative to control; assay type: functional; settings: UACC-62, 48 h, read-out: Activity; outline: as §3
Malme-3M = assay: Cytotoxicity against human MALME-3M cells assessed as cell growth at 10 uM after 48 hrs by SRB assay relative to control; assay type: functional; settings: read-out: Activity; outline: as §1
RPMI-8226 = assay: Cytotoxicity against human RPMI8226 cells assessed as cell growth at 10 uM after 48 hrs by SRB assay relative to control; assay type: functional; settings: RPMI-8226, 48 h, read-out: Activity; outline: as §2

Structure (SMILES) | growth at 10 µM (786-0) | growth at 10 µM (IGROV-1) | growth at 10 µM (SK-MEL-2) | growth at 10 µM (NCI/ADR-RES) | growth at 10 µM (CAKI-1) | growth at 10 µM (MOLT-4) | growth at 10 µM (HCC 2998) | growth at 10 µM (PC-3) | growth at 10 µM (ACHN) | growth at 10 µM (NCI-H522) | pIC50 (DU-145) | growth at 10 µM (HCT-15) | growth at 10 µM (M14) | growth at 10 µM (HOP-92) | growth at 10 µM (K562) | growth at 10 µM (SF-268) | growth at 10 µM (UO-31) | growth at 10 µM (SK-MEL-5) | growth at 10 µM (LOX IMVI) | growth at 10 µM (SNB-75) | further results
Cc1ccccc1Sc1cc2c(c3nsnc13)C(=O)c1ccccc1C2=O | 100% | 80.1% | 73.3% | 59.5% | 81.5% | 67.3% | 124% | 73.3% | 89.8% | 74.8% | < 4.82 | 38.6% | 94.2% | 89.9% | 32.3% | 74.7% | 62.1% | 87.5% | 30% | 76.3% | growth at 10 µM [1]: 105%; growth at 10 µM (MDA-MB-468): 53.7%; growth at 10 µM (NCI-H23): 53.2%; growth at 10 µM (SN12C): 86%; growth at 10 µM (HT-29): 104%; growth at 10 µM (SK-MEL-28): 106%; growth at 10 µM (MDA-MB-435): 80.6%; growth at 10 µM (KM12): 103%; growth at 10 µM (UACC-62): 90.7%; growth at 10 µM (Malme-3M): 96.8%; growth at 10 µM (RPMI-8226): 48.6%
CSc1ccc(Sc2cc3c(c4nsnc24)C(=O)c2ccccc2C3=O)cc1 | 110% | 95.7% | 89.3% | 91.8% | 99.4% | 59.9% | 111% | 78.4% | 104% | 95.4% | < 4.82 | 112% | 108% | 4.31% | 67.5% | 89.7% | 67.6% | 101% | 69% | 75.1% | growth at 10 µM [1]: 114%; growth at 10 µM (MDA-MB-468): 82.2%; growth at 10 µM (NCI-H23): 81.5%; growth at 10 µM (SN12C): 98%; growth at 10 µM (HT-29): 102%; growth at 10 µM (SK-MEL-28): 120%; growth at 10 µM (MDA-MB-435): 118%; growth at 10 µM (KM12): 100%; growth at 10 µM (UACC-62): 111%; growth at 10 µM (Malme-3M): 105%; growth at 10 µM (RPMI-8226): 88.6%
O=C1c2ccccc2C(=O)c2c1cc(Sc1cc(Cl)ccc1Cl)c1nsnc21 | 67.5% | 78.1% | 101% | 83.1% | 108% | 1.27% | 109% | 80.6% | 88.5% | 91.3% | < 4.82 | 92.8% | 99% | 65.1% | 47.8% | 83% | 91.5% | 109% | 73% | 47% | growth at 10 µM [1]: 109%; growth at 10 µM (MDA-MB-468): 90.7%; growth at 10 µM (NCI-H23): 74.6%; growth at 10 µM (SN12C): 96.7%; growth at 10 µM (HT-29): 106%; growth at 10 µM (SK-MEL-28): 123%; growth at 10 µM (MDA-MB-435): 106%; growth at 10 µM (KM12): 101%; growth at 10 µM (UACC-62): 94.1%; growth at 10 µM (Malme-3M): 94.3%; growth at 10 µM (RPMI-8226): 77.2%
